Molecules are shown by their SMILES. Entries after “also recorded” stand apart in the source; their conditions may differ.

Data set [1] has as its system wild-type DT40 cells. Kind of data set: DT40 cell viability. The format is cell-based, Chicken. Conditions: 72 h, veliparib up to 10 μM. The procedure, abridged:
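Chicken DT40 B-cell lines from an academic lab. 200 cells per well, continuously exposed to a range of drug concentrations for 72 h, in triplicate. Viability read by ATP content: one-step luciferase reagent added, luminescence read after 5 min. Viability is the treated ATP level over untreated ATP level × 100, with untreated set to 100%. SD from n = 3.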

Data set [2] is described as follows: Water solubility. The format is physicochemical.
The subject of data set [3] is PARP-1-deficient DT40 cells. Kind of data set: DT40 cell viability. Conditions: 72 h, veliparib up to 10 μM. The data set is classed as cell-based, Chicken.
In data set [4] the test system is BRCA2-deficient DT40 cells. Kind of data set: DT40 cell viability. The data set is classed as cell-based, Chicken. Conditions: 72 h.
Data set [5] concerns the target PARP-1 (Homo sapiens, UniProt P09874). Kind of data set: PARP-1 inhibition assay. The format is biochemical.

Sequence of PARP-1 (P09874 whole entry): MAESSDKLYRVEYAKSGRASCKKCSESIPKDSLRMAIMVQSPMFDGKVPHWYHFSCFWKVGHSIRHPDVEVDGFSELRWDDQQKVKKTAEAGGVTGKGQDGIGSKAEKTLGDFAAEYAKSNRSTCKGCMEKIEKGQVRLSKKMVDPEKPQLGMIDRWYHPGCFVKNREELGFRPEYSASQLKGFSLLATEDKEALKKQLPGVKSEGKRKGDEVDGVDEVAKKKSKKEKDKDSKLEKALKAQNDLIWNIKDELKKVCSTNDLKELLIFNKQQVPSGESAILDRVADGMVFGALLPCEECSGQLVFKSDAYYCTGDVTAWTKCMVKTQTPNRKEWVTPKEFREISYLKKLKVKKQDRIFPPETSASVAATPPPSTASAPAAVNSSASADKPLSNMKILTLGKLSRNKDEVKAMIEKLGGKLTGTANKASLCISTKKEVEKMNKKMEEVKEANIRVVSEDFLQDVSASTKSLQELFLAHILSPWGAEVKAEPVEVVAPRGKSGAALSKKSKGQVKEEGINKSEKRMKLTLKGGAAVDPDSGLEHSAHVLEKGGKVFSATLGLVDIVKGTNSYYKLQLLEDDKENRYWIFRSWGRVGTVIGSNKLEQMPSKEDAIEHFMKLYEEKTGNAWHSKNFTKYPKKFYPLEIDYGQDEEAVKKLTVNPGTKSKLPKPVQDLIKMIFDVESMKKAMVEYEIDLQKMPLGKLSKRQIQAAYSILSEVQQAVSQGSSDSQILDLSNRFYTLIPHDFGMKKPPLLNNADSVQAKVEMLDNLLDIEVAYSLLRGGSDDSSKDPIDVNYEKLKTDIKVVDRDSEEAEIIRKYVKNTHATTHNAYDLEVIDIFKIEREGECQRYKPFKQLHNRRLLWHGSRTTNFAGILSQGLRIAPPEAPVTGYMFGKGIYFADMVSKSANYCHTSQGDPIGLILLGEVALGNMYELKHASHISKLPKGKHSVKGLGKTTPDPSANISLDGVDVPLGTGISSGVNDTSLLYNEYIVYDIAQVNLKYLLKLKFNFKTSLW

Take `CN1CCN(CCOc2ccc(/C=C3\Oc4c(C(N)=O)cccc4C3=O)cc2)CC1` [Compound 66, (Z)-2-{4′-[2-(4-Methylpiperazin-1-yl)ethoxy]benzylidene}-3-oxo-2,3-dihydrobenzofuran-7-carboxamide]: the “cytotoxicity, result in words” value was “minimally cytotoxic” in data set [1], “minimally cytotoxic” in data set [3] and “selective cytotoxicity; also recorded: selectively killed; also recorded: selectively active” in data set [4]. Also, the “water solubility, result in words” value in data set [2] is recorded as “water-soluble”. Turning to `Cc1cc2c(c(C(N)=O)c1)OC(C)C2` (stereo not shown) [Compound 13b, 2,5-Dimethyl-2,3-dihydrobenzofuran-7-carboxamide], in data set [5], the “PARP-1 inhibition, result in words” value is “inactive”.

As to `CC1Cc2cc([N+](=O)[O-])cc(C(N)=O)c2O1` (stereo not shown) [Compound 14, 2-Methyl-5-nitro-2,3-dihydrobenzofuran-7-carboxamide], in data set [5], the “PARP-1 inhibition, result in words” value was “inactive”. As to `NC(=O)c1cccc2c1O/C(=C\c1ccccc1O)C2=O` [Compound 55, (Z)-2-(2′-Hydroxybenzylidene)-3-oxo-2,3-dihydrobenzofuran-7-carboxamide], the “PARP-1 inhibition, result in words” value in data set [5] is “Poor inhibition”.

Regarding `CC1Cc2c(N)ccc(C(N)=O)c2O1` (racemic) [rac-28, 4-Amino-2-methyl-2,3-dihydrobenzofuran-7-carboxamide], the “fold increase in inhibition” value in data set [5] (rac-28 vs rac-13a) is recorded as 2 fold. `CC1Cc2cc(F)cc(C(N)=O)c2O1` (racemic) [rac-13c, 5-Fluoro-2-methyl-2,3-dihydrobenzofuran-7-carboxamide] yielded a fold more potent in data set [5] (rac-13c vs 13a) of 4 fold. `CN1CCN(CCS(=O)(=O)Nc2ccc(/C=C3\Oc4c(C(N)=O)cccc4C3=O)cc2)CC1` [Compound 72, (Z)-2-{4-[2-(4-Methylpiperazin-1-yl)ethanesulfonylamino]benzylidene}-3-oxo-2,3-dihydrobenzofuran-7-carboxamide]: the “water solubility, result in words” value in data set [2] was “water-soluble”.

For the compound `NC(=O)c1cccc2c1O/C(=C\c1ccc(OCC(=O)N3CCOCC3)cc1)C2=O` [Compound 68, (Z)-2-[4′-(2-Morpholin-4-yl-2-oxoethoxy)benzylidene]-3-oxo-2,3-dihydrobenzofuran-7-carboxamide], in data set [5] (68 vs 65), the “fold improvement in potency” value is on record as 9 fold. For the compound `NC(=O)c1cccc2c1O/C(=C\c1ccc(O)c(O)c1)C2=O` [Compound 58, (Z)-2-(3′,4′-Dihydroxybenzylidene)-3-oxo-2,3-dihydrobenzofuran-7-carboxamide], the “fold improvement in potency” value in data set [5] (58 vs core 36) is on record as 30 fold. As to `NC(=O)c1cccc2c1O/C(=C\c1cc(O)cc(O)c1)C2=O` [Compound 60, (Z)-2-(3′,5′-Dihydroxybenzylidene)-3-oxo-2,3-dihydrobenzofuran-7-carboxamide], the “PARP-1 inhibition, result in words” value in data set [5] was “poor inhibition; also recorded: complete loss of potency”. Compound `NC(=O)c1cccc2c1O/C(=C\c1ccc(OCCCN3CCOCC3)cc1)C2=O` [Compound 67, (Z)-2-[4′-(3-Morpholin-4-ylpropoxy)benzylidene]-3-oxo-2,3-dihydrobenzofuran-7-carboxamide] displayed a times more potent in data set [5] (67 vs ethyl analogue 65) of around 3 times. With `CC1Cc2cc(N)cc(C(N)=O)c2O1` (stereo not shown) [Compound 15, 5-Amino-2-methyl-2,3-dihydrobenzofuran-7-carboxamide], the “PARP-1 inhibition, result in words” value in data set [5] was “inactive”. The compound `NC(=O)c1cccc2c1O/C(=C\c1ccc(OCCN3CCOCC3)cc1)C2=O` [Compound 65, (Z)-2-[4′-(2-Morpholin-4-ylethoxy)benzylidene]-3-oxo-2,3-dihydrobenzofuran-7-carboxamide] gave a fold less potent in data set [5] (65 vs 64) of 4 fold.

As to `NC(=O)c1cc(F)cc2c1OCC2` [Compound 20, 5-Fluoro-2,3-dihydrobenzofuran-7-carboxamide], in data set [5] (20 vs initial lead 3), the fold more potent was around 5 fold.

In the case of `COc1ccc(/C=C2\Oc3c(C(N)=O)cccc3C2=O)cc1` [Compound 54, (Z)-2-(4′-Methoxybenzylidene)-3-oxo-2,3-dihydrobenzofuran-7-carboxamide], the “fold reduced inhibitory activity” value in data set [5] (54 vs 57) is 4 fold.

Regarding `NC(=O)c1cccc2c1O/C(=C\c1cc(O)ccc1O)C2=O` [Compound 61, (Z)-2-(2′,5′-Dihydroxybenzylidene)-3-oxo-2,3-dihydrobenzofuran-7-carboxamide], the “PARP-1 inhibition, result in words” value in data set [5] is “poor inhibition; also recorded: complete loss of potency”.

The values are drawn from PMC4094269 (Journal of Medicinal Chemistry, 2014).
